Key:
[1] = Toxicity in human HCT116 cells xenografted BALB/c mouse assessed as effect on spleen at 40 to 80 mg/kg, po administered once daily for 21 days measured post-last dose by H and E staining-based imaging analysis; assay type: organism-based; conditions: in vivo, 504 h
Summary of the method: (§1)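 Same xenograft model in BALB/c nude mice with oral daily dosing at 40 or 80 mg/kg in 5% DMSO/saline for 21 days. After sacrifice, organs were fixed in 4% formaldehyde, paraffin-embedded, sectioned at 4 μm and H&E-stained for light-microscopy imaging.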

[2] = Toxicity in human HCT116 cells xenografted BALB/c mouse assessed as effect on heart at 40 to 80 mg/kg, po administered once daily for 21 days measured post-last dose by H and E staining-based imaging analysis; assay type: organism-based; conditions: in vivo, 504 h; summary of the method: as §1
[3] = Toxicity in human HCT116 cells xenografted BALB/c mouse assessed as body weight loss at 40 to 80 mg/kg, po administered once daily for 21 days measured at 3 days interval during compound dosing; assay type: organism-based; conditions: in vivo
Summary of the method: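 BALB/c nude mice (6 weeks old) carried flank HCT116 xenografts (1×10^7 cells with Matrigel, 3:1). Dosing started at mean tumor volume 125 mm³: oral 40 or 80 mg/kg daily for 21 days, vehicle 0.9% saline with 5% DMSO. Body weight was recorded every 3 days; n = 6.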

[4] = Toxicity in human HCT116 cells xenografted BALB/c mouse assessed as effect on liver at 40 to 80 mg/kg, po administered once daily for 21 days measured post-last dose by H and E staining-based imaging analysis; assay type: organism-based; conditions: in vivo, 504 h; summary of the method: as §1
[5] = Toxicity in human HCT116 cells xenografted BALB/c mouse assessed as effect on lung at 40 to 80 mg/kg, po administered once daily for 21 days measured post-last dose by H and E staining-based imaging analysis; assay type: organism-based; conditions: in vivo, 504 h; summary of the method: as §1
[6] = Toxicity in human HCT116 cells xenografted BALB/c mouse assessed as effect on kidney at 40 to 80 mg/kg, po administered once daily for 21 days measured post-last dose by H and E staining-based imaging analysis; assay type: organism-based; conditions: in vivo, 504 h; summary of the method: as §1
Heat shock protein HSP90 [7] = biological target: T1, Heat shock protein HSP90 (Homo sapiens, UniProt P07900+P08238); test: Binding affinity to recombinant […] biotinylated-HSP90 N-terminal domain (9 to 236 residues) (unknown origin) expressed in Escherichia coli BL21 (DE3) by biolayer interferometry
Summary of the method: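 Biotinylated Hsp90 (100 µg/mL) loaded onto streptavidin sensors prewetted 10 min in PBS with 0.05% BSA and 0.01% Tween 20. Analyte binding measured at 28 °C. Double reference subtraction applied; data fitted to a 1:1 model with K_D = K_off/K_on.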

[8] = Distribution coefficient, log D of the compound at pH 7.4 by potentiometric titration method; assay type: physicochemical; conditions: octanol/water
Summary of the method: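 log D at pH 7.4 measured by potentiometric titration on a Gemini Profiler.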

Heat shock protein HSP90 [9] = biological target: T1, Heat shock protein HSP90; test: Inhibition of recombinant full-length HSP90 ATPase activity N-terminal domain (9 to 236 residues) (unknown origin) expressed in Escherichia coli BL21 (DE3) measured after 1 hr by ADP hunter plus assay
HCT-116 = test: Antiproliferative activity against human HCT116 cells measured after 72 hrs by CCK8 assay; assay type: functional, cell-based; conditions: HCT-116, 72 h
Summary of the method: (§2)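 Cells grown in RPMI 1640 with 10% FBS at 37 °C, 5% CO2; STR-authenticated and mycoplasma-checked. Seeded at 3000-5000 cells/well and left 24 h. Serial compound dilutions added for 72 h, with matched DMSO as control. Viability read by CCK8 kit using the standard protocol. IC50 values derived from at least three parallel experiments.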

[10] = biological target: Heat shock protein HSP 90-beta/Hsp90 co-chaperone Cdc37 (Homo sapiens) (UniProt P08238+Q16543); test: Inhibition of His-tagged HSP90/GST-tagged Cdc37 (unknown origin) protein-protein interaction at 100 uM measured after 1 hr by HTRF assay relative to control; assay type: protein-complex assay
Summary of the method: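 His-Hsp90 and GST-Cdc37 were premixed at a final 80 nM in PBS with 200 mM KF, pH 7.4. Compound was added and the mix incubated 1 h at 37 °C, then read by HTRF. Inhibition rate was taken at 100 μM compound.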

Heat shock protein HSP90 [11] = biological target: T1, Heat shock protein HSP90; test: Binding affinity to recombinant […] HSP90 N-terminal domain (9 to 236 residues) (unknown origin) expressed in Escherichia coli BL21 (DE3) assessed as change in melting temperature by SYPRO dye based thermal shift assay
Summary of the method: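 Hsp90 N-terminal domain (10 µM) mixed with compound at 200, 100, 50 or 10 µM in 1× PBS, pH 8.0, with 6× SYPRO Orange. Heated from room temperature to 99 °C at 1 °C/min; fluorescence read at 492 nm excitation and 610 nm emission.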

A549 = test: Antiproliferative activity against human A549 cells measured after 72 hrs by CCK8 assay; assay type: functional, cell-based; conditions: A549, 72 h; summary of the method: as §2
L02 = test: Cytotoxicity against human L02 cells measured after 72 hrs by CCK8 assay; assay type: functional, cell-based; conditions: L02, 72 h; summary of the method: as §2
Heat shock protein HSP90 [12] = biological target: T1, Heat shock protein HSP90; test: Binding affinity to recombinant […] HSP90 N-terminal domain (9 to 236 residues) (unknown origin) expressed in Escherichia coli BL21 (DE3) by isothermal calorimetric method
Summary of the method: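 ITC: 50 µM Hsp90 in the cell and 300 µM compound in the syringe, both in 20 mM Tris-HCl, 150 mM NaCl, pH 7.4. Nineteen injections at 180 s intervals with stirring at 1000 rpm.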

[13] = Permeability of the compound at pH 7.4 by PAMPA; assay type: ADME; conditions: read-out: permeability
Summary of the method: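 Permeability coefficient (Pe) was measured at pH 7.4 by double-sink PAMPA.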

[14] = Stability of the compound in mouse plasma assessed as parent compound remaining at 1 uM measured immediately by LC-MS/MS analysis; assay type: ADME, cell-free; conditions: read-out: Stability
Summary of the method: (§3)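 Compound diluted from 10 mM DMSO stock to 1 μM in mouse or human plasma and held at 37 °C in a water bath. Reactions were stopped with acetonitrile at 0, 10, 30, 60 and 90 min. Parent compound was quantified by LC-MS/MS as % remaining.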

[15] = Stability of the compound in human plasma assessed as parent compound remaining at 1 uM measured immediately by LC-MS/MS analysis; assay type: ADME, cell-free; conditions: read-out: Stability; summary of the method: as §3
[16] = Stability of the compound in mouse plasma assessed as parent compound remaining at 1 uM measured after 30 mins by LC-MS/MS analysis; assay type: ADME, cell-free; conditions: read-out: Stability; summary of the method: as §3
[17] = Stability of the compound in human plasma assessed as parent compound remaining at 1 uM measured after 10 mins by LC-MS/MS analysis; assay type: ADME, cell-free; conditions: read-out: Stability; summary of the method: as §3
[18] = Stability of the compound in mouse plasma assessed as parent compound remaining at 1 uM measured after 90 mins by LC-MS/MS analysis; assay type: ADME, cell-free; conditions: read-out: Stability; summary of the method: as §3
[19] = Stability of the compound in human plasma assessed as parent compound remaining at 1 uM measured after 30 mins by LC-MS/MS analysis; assay type: ADME, cell-free; conditions: read-out: Stability; summary of the method: as §3
[20] = Clearance in mouse liver microsomes at 10 uM preincubated for 5 mins followed by NADPH addition by LC-MS/MS analysis; assay type: ADME, Microsome; conditions: read-out: CLH
Summary of the method: (§4)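 Compound at 10 µM preincubated 5 min at 37 °C with human or mouse liver microsomes (0.5 mg/mL) in 100 mM phosphate, pH 7.4. Reaction started with 1 mM NADPH, stopped with cold acetonitrile, centrifuged and analysed by LC-MS/MS.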

[21] = Clearance in human liver microsomes at 10 uM preincubated for 5 mins followed by NADPH addition by LC-MS/MS analysis; assay type: ADME, Microsome; conditions: read-out: CLH; summary of the method: as §4
[22] = Half life in human liver microsomes at 10 uM preincubated for 5 mins followed by NADPH addition by LC-MS/MS analysis; assay type: ADME, Microsome; summary of the method: as §4
[23] = Stability of the compound in human plasma assessed as parent compound remaining at 1 uM measured after 90 mins by LC-MS/MS analysis; assay type: ADME, cell-free; conditions: read-out: Stability; summary of the method: as §3
[24] = Stability of the compound in human plasma assessed as parent compound remaining at 1 uM measured after 60 mins by LC-MS/MS analysis; assay type: ADME, cell-free; conditions: read-out: Stability; summary of the method: as §3
[25] = Stability of the compound in mouse plasma assessed as parent compound remaining at 1 uM measured after 10 mins by LC-MS/MS analysis; assay type: ADME, cell-free; conditions: read-out: Stability; summary of the method: as §3
[26] = Stability of the compound in mouse plasma assessed as parent compound remaining at 1 uM measured after 60 mins by LC-MS/MS analysis; assay type: ADME, cell-free; conditions: read-out: Stability; summary of the method: as §3
[27] = Half life in mouse liver microsomes at 10 uM preincubated for 5 mins followed by NADPH addition by LC-MS/MS analysis; assay type: ADME, Microsome; summary of the method: as §4

| Structure (SMILES) | Activity [1] | Activity [2] | Activity [3] | Activity [4] | Activity [5] | Activity [6] | Kd (Heat shock protein HSP90 [7]) | logD [8] | IC50 (Heat shock protein HSP90 [9]) | IC50 (HCT-116) | inhibition [10] | ΔTm (Heat shock protein HSP90 [11]) | IC50 (A549) | IC50 (L02) | Kd (Heat shock protein HSP90 [12]) | Papp [13] | other results |
| --- | --- | --- | --- | --- | --- | --- | --- | --- | --- | --- | --- | --- | --- | --- | --- | --- | --- |
| Cc1cc(C)c(S(=O)(=O)N(CC(=O)O)c2ccc(Nc3ccnc(N4CCCC4)n3)cc2)c(C)c1.[Cl-].[Na+] | Non-Toxic | Non-Toxic | Non-Toxic | Non-Toxic | Non-Toxic | Non-Toxic |  |  |  |  |  |  |  |  |  |  |  |
| COC(=O)CN(c1ccc(Nc2ccnc(N3CCNCC3)n2)cc1)S(=O)(=O)c1c(C)cc(C)cc1C |  |  |  |  |  |  | 1.97 µM | 2.63 | > 100 µM | 6.25 µM | 95.5% | 3.53 °C | 43.3 µM | > 50 µM | 1.73 µM | 101 ×10⁻⁶ cm/s |  |
| Cc1cc(C)c(S(=O)(=O)N(CC(=O)O)c2ccc(Nc3ccnc(N4CCNCC4)n3)cc2)c(C)c1.Cl | Non-Toxic | Non-Toxic | Non-Toxic | Non-Toxic | Non-Toxic | Non-Toxic |  |  |  |  |  |  |  |  |  |  |  |
| Cc1cc(C)c(S(=O)(=O)N(CC(=O)O)c2ccc(Nc3ccnc(N4CCCC4)n3)cc2)c(C)c1 |  |  |  |  |  |  | 7.41 µM | 1.67 | > 100 µM | 10.2 µM |  |  | 55.7 µM | > 50 µM | 7.81 µM | 70.4 ×10⁻⁶ cm/s | remaining at 0 min, 1 µM [14]: 100%; remaining at 0 min, 1 µM [15]: 100%; remaining at 0.5 h, 1 µM [16]: 86%; remaining at 10 min, 1 µM [17]: 101%; remaining at 1.5 h, 1 µM [18]: 59%; remaining at 0.5 h, 1 µM [19]: 92%; microsomal CLint at 10 µM [20]: 59 µL/min/mg; microsomal CLint at 10 µM [21]: 32.6 µL/min/mg; half-life at 10 µM [22]: 30.4 min; remaining at 1.5 h, 1 µM [23]: 62%; remaining at 1 h, 1 µM [24]: 76%; remaining at 10 min, 1 µM [25]: 100%; remaining at 1 h, 1 µM [26]: 71%; half-life at 10 µM [27]: 16.8 min |
| Cc1cc(C)c(S(=O)(=O)N(Cc2nnn[nH]2)c2ccc(Nc3ccnc(N4CCNCC4)n3)cc2)c(C)c1 |  |  |  |  |  |  | 5.5 µM |  | > 100 µM | 5.42 µM | 98.6% | 1.36 °C | 37.9 µM | > 50 µM | 2.4 µM | 55.4 ×10⁻⁶ cm/s |  |
